Data on 12 compounds can be found in publication PMC7076145 (Journal of Advanced Research, 2020).

Values after ≈ are worked out from the molar mass of the structure shown.

The test system of test [1] is cytokine (TNF-α) production in human leukemia cell line (THP-1). The experiment in a line: Cytokine. In kind it is cell-based. Particulars: THP-1 cells, LPS 50 ng/mL, 240 min; for inhibition of cytokine (TNF-α) production: test concentration not given. In outline: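 THP-1 cells grown in RPMI-1640 with 50 µM mercaptoethanol, 1 mM sodium pyruvate, 10% FBS, 5.5 mM glucose, 2 mM L-glutamine and 10 mM HEPES, then plated at 70% confluency. Cells differentiated to macrophage-like cells with PMA 20 ng/mL for 24 h (37 °C, 5% CO2). E. coli LPS B added with test compound for 240 min. Supernatant TNF-α measured by human DuoSet ELISA.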

Test [2] relates to T-cell proliferation. The experiment in a line: T-cells proliferation assay. The format is cell-based, human. Particulars: for IC50: Homo sapiens, T-cell, 48 h, read-out: IC50 against T-cell proliferation. In outline:
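PBMCs came from heparinized healthy human blood. Blood was diluted 1:1 with RPMI-1640, layered on LSM and spun at 400 g for 20 min at 25 °C. The buffy layer was washed at 4 °C and resuspended in RPMI with 5% FBS. Cells were activated with PHA-L, given test compound at several concentrations in triplicate, and incubated 2 days at 37 °C, 5% CO2. Alamar Blue (one-tenth volume) was added for 4 h; absorbance read at 570 and 600 nm.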

[3] abbreviates: human T-lymphocytes, phytohemagglutinin-L 7.5 μg/mL, 2 days.

Turning to “17β-Hydroxy-1-methyl-3-oxo-5α-androst-1-en [Compound 8]”, the “inhibition of cytokine (TNF-α) production” value (“inhibition of cytokine” below) in test [1] is reported as 69.7 ± 1.4%. In test [2] (setting [3]), the “IC50 against T-cell proliferation” value is listed as 21.1 ± 0.04 µg/mL. For `CC(=O)O[C@H]1CC[C@H]2[C@@H]3CC[C@H]4CC(=O)C=C(C)[C@]4(C)[C@H]3CC[C@]12C` [Compound 1, Metenolone acetate, reference compound], in test [1], the “inhibition of cytokine” value worked out at 62.5 ± 4.4%. Besides, in test [2] (setting [3]), the “activity against T-cell proliferation (in words)” value is “inactive”. With `CC(=O)OC1CC[C@H]2[C@@H]3C[C@H](O)[C@H]4CC(=O)C=C(C)[C@]4(C)[C@H]3CC[C@]12C` (stereo partly drawn) [Compound 2, 6α-Hydroxy-1-methyl-3-oxo-5α-androst-1-en-17-yl acetate], the “inhibition of cytokine” value in test [1] was found to be 73.4 ± 0.6%. Also, in test [2], the IC50 stood at 68.9 ± 0.02 µg/mL. As to `CC(=O)OC1CC[C@H]2[C@@H]3[C@@H](O)C[C@H]4CC(=O)C=C(C)[C@]4(C)[C@H]3CC[C@]12C` (stereo partly drawn) [Compound 4, 7β-Hydroxy-1-methyl-3-oxo-5α-androst-1-en-17-yl acetate], the “inhibition of cytokine” value in test [1] turned out to be 33.5 ± 6.6%. In addition, the “activity against T-cell proliferation (in words)” value in test [2] (setting [3]) is “inactive”. `CC(=O)OC1C[C@@H](O)[C@H]2[C@@H]3CC[C@H]4CC(=O)C=C(C)[C@]4(C)[C@H]3CC[C@]12C` (stereo partly drawn) [Compound 6, 15β-Hydroxy-1-methyl-3-oxo-5α-androst-1-en-17-yl acetate]: in test [1], the “inhibition of cytokine” value stood at 37.8 ± 1.1%. In addition, the “activity against T-cell proliferation (in words)” value in test [2] (setting [3]) is “inactive”. For `CC1=CC(=O)C=C2CC[C@@H]3[C@H](CC[C@]4(C)[C@@H](O)CC[C@@H]34)[C@@]12C` [Compound 7, 17β-Hydroxy-1-methyl-3-oxoandrosta-1,4-dien], in that order: 46.6 ± 5.2% and “inactive”. `CC1=CC(=O)C[C@H]2CC[C@H]3[C@@H]4CC[C@H](O)[C@@]4(C)CC[C@@H]3[C@@]12C` [Compound 9, 17β-Hydroxy-1-methyl-3-oxo-5β-androst-1-en]: in test [1], the “activity against cytokine (TNF-α) production (in words)” value is “inactive”. On to `CC1=CC(=O)C[C@H]2CC[C@@H]3[C@H](CC[C@]4(C)C(=O)CC[C@@H]34)[C@@]12C` [Compound 10, 1-Methyl-5β-androst-1-en-3,17-dione], for which the “inhibition of cytokine” value in test [1] is 73.2 ± 0.3%. `CC1=CC(=O)C=C2CC[C@@H]3[C@H](C[C@@H](O)[C@]4(C)[C@@H](O)CC[C@@H]34)[C@@]12C` [Compound 11, 12β,17β-Dihydroxy-1-methyl-3-oxoandrosta-1,4-dien]: the “inhibition of cytokine” value in test [1] is on record as 60.1 ± 3.3%. Turning to `C[C@H]1CC(=O)C[C@@H]2CC[C@H]3[C@@H]4CC[C@H](O)[C@@]4(C)CC[C@@H]3[C@]21C` [Compound 13, 17β-Hydroxy-1α-methyl-5α-androstan-3-one], the “activity against cytokine (TNF-α) production (in words)” value in test [1] is “inactive”. For `CC1=CC(=O)C[C@@H]2C[C@H](O)[C@H]3[C@@H]4[C@H](O)C[C@H](O)[C@@]4(C)CC[C@@H]3[C@@]12C` [Compound 14, 7β,15β,17β-trihydroxy-1-methyl-3-oxo-5α-androst-1-en], the “inhibition of cytokine” value in test [1] worked out at 52.9 ± 2.4%. Take `C[C@]12C=CC(=O)C=C1CC[C@@H]1[C@@H]2[C@@H](O)C[C@@]2(C)[C@H]1CC[C@]2(O)C(=O)CO` [prednisolone, reference compound]: in test [2], the IC50 is 3.51 ± 0.03 µg/mL (≈ 9.74 µM).
